Key:
Type in all cases: functional
[1] = system: Staphylococcus aureus; assay: Antibacterial activity against Staphylococcus aureus ATCC 25923 after overnight incubation
Outline: (§1)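 Broth microdilution per NCCLS: 200 µL of the α-methoxylated fatty acid in Mueller-Hinton broth, inoculated with 10⁵ CFU, incubated overnight at 37 °C. MIC taken as the highest dilution inhibiting growth, compared with an uninoculated chemical-control well. At least three separate experiments, each in duplicate.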

[2] = system: Enterococcus faecalis; assay: Antibacterial activity against Streptococcus faecalis group D ATCC 29212 after overnight incubation; outline: as §1
[3] = system: Pseudomonas aeruginosa; assay: Antibacterial activity against Pseudomonas aeruginosa ATCC 27853 after overnight incubation; outline: as §1
[4] = system: Escherichia coli; assay: Antibacterial activity against Escherichia coli ATCC 25922 after overnight incubation; outline: as §1

Structure (SMILES)	MIC [1]	MIC [2]	MIC [3] [µg/mL]	MIC [4] [µg/mL]
CCCCCCCCC/C=C\CCCC(OC)C(=O)O (configuration not stated)	350 µM	350 µM	> 200	> 200
CCCCCCCCCC/C=C\CC[C@H](OC)C(=O)O	350 µM	350 µM	> 200	> 200
CCCCCCCCCCCCCCC(OC)C(=O)O (configuration not stated)	> 100 µg/mL	> 100 µg/mL	> 100	> 100

Source: ChEMBL document CHEMBL1151330, “Facile total synthesis and antimicrobial activity of the marine fatty acids (Z)-2-methoxy-5-hexadecenoic acid and (Z)-2-methoxy-6-hexadecenoic acid” (1998)
